Assay results published in ChEMBL document CHEMBL2157993, “Urea-based inhibitors of Trypanosoma brucei methionyl-tRNA synthetase: selectivity and in vivo characterization” (J Med Chem, 2012).
Active and inactive are the calls of the source. The calls are words filed in the database; no cut-off is given here.

Columns and labels:
[1] = system: Trypanosoma brucei; test: Binding affinity to Trypanosoma brucei MetRS at 100 uM by thermal shift assay
Outline: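 Thermal shift (ΔTm) read-out with T. brucei MetRS at 0.4 mg/ml and 5% DMSO; otherwise per an earlier protocol. The test agent was at the single concentration in the curator's line. Repeated three times independently.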

[2] = Inhibition of Trypanosoma brucei MetRS aminoacylation activity assessed as reduction in [3H]methionine incorporation into Escherichia coli tRNA pre-incubated for 15 mins before tRNA addition and measured after 120 mins by scintillation counting
Outline: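 Recombinant enzyme at 10 nM, preincubated 15 min with 12-point two-fold inhibitor dilutions in 25 mM HEPES pH 7.9, 10 mM MgCl2, 50 mM KCl, spermine, BSA, DTT, 1% DMSO and pyrophosphatase. Reaction started with 400 μg/mL E. coli tRNA, 0.1 mM ATP and 250 nM [3H]methionine, run 120 min at room temperature. TCA-precipitated and filtered for scintillation counting. Quadruplicate, with IC50 by sigmoidal fit.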

[3] = Selectivity ratio of IC50 for human MetRS to IC50 for Trypanosoma brucei MetRS
Outline: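 Ratio of the human mitochondrial MetRS IC50 to the T. brucei MetRS IC50, each from a [3H]methionine aminoacylation assay.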

[4] = system: Trypanosoma brucei brucei; test: Growth inhibition of Trypanosoma brucei brucei 427 blood stream forms after 48 hrs by alamar blue assay; assay type: functional, organism-based; settings: Trypanosoma brucei, 427, 48 h
Outline: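 Strain 427 bloodstream forms cultured in HMI-9 with 10% FBS at 37°C, 5% CO2. Triplicate wells seeded at 5×10^4 trypomastigotes with serial compound dilutions from 20 mM DMSO stocks. AlamarBlue read-out at 48 h, with pentamidine as the positive control.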

[5] = system: HepG2; test: Cytotoxicity against human HepG2 cells incubated for 48 hrs by alamar blue assay; assay type: cell-based; settings: HepG2, 48 h
Outline: (§1)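 […] cells in RPMI or HepG2 cells in DMEM/F-12, each with 10% serum, seeded at 5×10^3 per well. Exposed to serial compound dilutions for 48 h.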

[6] = Permeability across MDCK2-MDR1 cells expressing MDR1 at 3 uM in absence of 2 uM P-gp inhibitor Elacridal by mass spectroscopy; assay type: ADME, cell-based, Canis lupus familiaris; settings: dog, mdck-ii
Outline: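 MDR1-MDCKII cells seeded on Transwell inserts and assayed 3 days later at 37°C in HBSS with glucose and HEPES. Monolayers preincubated about 30 min with or without 2 μM elacridar, then given compound at 3 μM final (apical). After 60 min shaking, both chambers were sampled for MS. Integrity checked by Lucifer Yellow and TEER. Triplicate. Papp(A-B) and AQ calculated.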

[7] = Drug level in Swiss Webster mouse brain at 5 mg/kg, ip after 60 mins by MS/MS method; assay type: ADME, organism-based; set-up: dose 5 mg/kg, route intraperitoneal; settings: read-out: Drug uptake
Outline: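 Female Swiss Webster mice, 6-8 weeks old, three per compound, given 5 mg/kg IP in 5% DMSO/3% EtOH/7% Tween 80 saline. Killed at 1 h. Plasma and homogenised brain extracted with acetonitrile containing an extraction standard, with spiked blank brains used for standardisation. Quantified by LC-MS/MS.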

[8] = molecular target: ATP-dependent translocase ABCB1 (Homo sapiens, UniProt P08183); test: Binding affinity to MDR1 expressed in MDCK2 cells assessed as absorptive quotient at 3 uM in absence of 2 uM by mass spectroscopy; assay type: ADME, cell-based; settings: dog, mdck-ii
Outline: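 Monolayers preincubated about 30 min with or without 2 μM elacridar, then given compound at 3 μM final (apical). After 60 min shaking, both chambers were sampled for MS. Integrity checked by Lucifer Yellow and TEER. Triplicate. Papp(A-B) and AQ calculated.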

[9] = system: Trypanosoma brucei; test: Inhibition of protein synthesis in Trypanosoma brucei assessed as reduction in [3H]L-histidine incorporation into proteins incubated for 4 hrs by scintillation counting; assay type: functional, organism-based
[10] = Selectivity index, ratio of EC50 for human CRL8155 cells to EC50 for Trypanosoma brucei brucei 427; assay type: toxicity; settings: read-out: Ratio EC50
[11] = Selectivity index, ratio of EC50 for human HepG2 cells to EC50 for Trypanosoma brucei brucei 427; assay type: toxicity, cell-based; settings: read-out: Ratio EC50
[12] = Cytotoxicity against human CRL8155 cells incubated for 48 hrs by alamar blue assay; assay type: cell-based; settings: CRL8155, 48 h; outline: as §1
[13] = system: Mus musculus; test: Cmax in mouse at 50 mg/kg, po administered as single dose measured over 6 hrs by MS/MS method; assay type: ADME, organism-based; set-up: dose 50 mg/kg, route oral; settings: in vivo, 6 h
Outline: (§2)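 Mice, three per group, given one oral dose of 50 mg/kg in 5% DMSO, 3% EtOH, 7% Tween 80 in saline. Tail-snip blood taken at 0.5, 1, 2, 3, 4 and 6 h. Plasma extracted with acetonitrile and quantified by LC-MS/MS.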

[14] = Tmax in mouse at 50 mg/kg, po administered as single dose measured over 6 hrs by MS/MS method; assay type: ADME, organism-based; set-up: dose 50 mg/kg, route oral; settings: in vivo; outline: as §2
[15] = system: Mus musculus; test: Half life in mouse at 50 mg/kg, po administered as single dose measured over 6 hrs by MS/MS method; assay type: ADME, organism-based; set-up: dose 50 mg/kg, route oral; settings: in vivo, 6 h; outline: as §2
[16] = system: Mus musculus; test: AUC in mouse at 50 mg/kg, po administered as single dose measured over 6 hrs by MS/MS method; assay type: ADME, organism-based, Plasma; set-up: time < 6 hr, dose 50 mg/kg, route oral; settings: in vivo, 6 h; outline: as §2
[17] = system: Trypanosoma brucei rhodesiense; test: Antiparasitic activity against Trypanosoma brucei rhodesiense STIB900 infected in Swiss Webster mouse assessed as reduction in parasitemia at 50 mg/kg, po dosed 24 hrs post infection every 12 hrs for 4 days measured 48 hrs post infection by microscopy; assay type: functional; set-up: scale not given: the % may be the effect or the level left
Outline: (§3)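 Female Swiss Webster (CFW) mice, 6-8 weeks old, five per group. Each infected IP at time 0 with 1×10^4 bloodstream-form STIB900 in 0.2 ml. Compound in 5% DMSO, 3% EtOH, 7% Tween 80 in saline, given by oral gavage (0.2 mL). Vehicle-only group dosed alongside. Parasitemia read daily by wet-mount microscopy of tail blood. Unpaired t-tests per day.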

[18] = system: Trypanosoma brucei rhodesiense; test: Antiparasitic activity against Trypanosoma brucei rhodesiense STIB900 blood stream forms incubated for 48 hrs by alamar blue assay; assay type: functional, organism-based; settings: STIB900, 48 h
[19] = system: Mus musculus; test: Toxicity in Trypanosoma brucei rhodesiense STIB900 infected Swiss Webster mouse at 50 mg/kg, po dosed 24 hrs post infection every 12 hrs for 4 days; assay type: organism-based; set-up: dose 50 mg/kg, route oral; settings: in vivo
[20] = system: Mus musculus; test: Time duration for plasma concentration staying above IC50 in Trypanosoma brucei rhodesiense STIB900 infected Swiss Webster mouse at 50 mg/kg, po dosed 24 hrs post infection every 12 hrs for 4 days
[21] = system: Trypanosoma brucei rhodesiense; test: Antiparasitic activity against Trypanosoma brucei rhodesiense STIB900 infected in Swiss Webster mouse assessed as reduction in parasitemia at 50 mg/kg, po dosed 24 hrs post infection every 12 hrs for 4 days measured 72 hrs post infection by microscopy; assay type: functional; set-up: scale not given: the % may be the effect or the level left; outline: as §3
[22] = system: Trypanosoma brucei rhodesiense; test: Antiparasitic activity against Trypanosoma brucei rhodesiense STIB900 infected in Swiss Webster mouse assessed as reduction in parasitemia at 50 mg/kg, po dosed 24 hrs post infection every 12 hrs for 4 days measured 96 hrs post infection by microscopy; assay type: functional; set-up: scale not given: the % may be the effect or the level left; outline: as §3
[23] = system: Trypanosoma brucei rhodesiense; test: Antiparasitic activity against Trypanosoma brucei rhodesiense STIB900 infected in Swiss Webster mouse assessed as reduction in parasitemia at 50 mg/kg, po dosed 24 hrs post infection every 12 hrs for 4 days measured 120 hrs post infection by microscopy; assay type: functional, organism-based; set-up: dose 50 mg/kg

Chain of ATP-dependent translocase ABCB1 (P08183 whole entry): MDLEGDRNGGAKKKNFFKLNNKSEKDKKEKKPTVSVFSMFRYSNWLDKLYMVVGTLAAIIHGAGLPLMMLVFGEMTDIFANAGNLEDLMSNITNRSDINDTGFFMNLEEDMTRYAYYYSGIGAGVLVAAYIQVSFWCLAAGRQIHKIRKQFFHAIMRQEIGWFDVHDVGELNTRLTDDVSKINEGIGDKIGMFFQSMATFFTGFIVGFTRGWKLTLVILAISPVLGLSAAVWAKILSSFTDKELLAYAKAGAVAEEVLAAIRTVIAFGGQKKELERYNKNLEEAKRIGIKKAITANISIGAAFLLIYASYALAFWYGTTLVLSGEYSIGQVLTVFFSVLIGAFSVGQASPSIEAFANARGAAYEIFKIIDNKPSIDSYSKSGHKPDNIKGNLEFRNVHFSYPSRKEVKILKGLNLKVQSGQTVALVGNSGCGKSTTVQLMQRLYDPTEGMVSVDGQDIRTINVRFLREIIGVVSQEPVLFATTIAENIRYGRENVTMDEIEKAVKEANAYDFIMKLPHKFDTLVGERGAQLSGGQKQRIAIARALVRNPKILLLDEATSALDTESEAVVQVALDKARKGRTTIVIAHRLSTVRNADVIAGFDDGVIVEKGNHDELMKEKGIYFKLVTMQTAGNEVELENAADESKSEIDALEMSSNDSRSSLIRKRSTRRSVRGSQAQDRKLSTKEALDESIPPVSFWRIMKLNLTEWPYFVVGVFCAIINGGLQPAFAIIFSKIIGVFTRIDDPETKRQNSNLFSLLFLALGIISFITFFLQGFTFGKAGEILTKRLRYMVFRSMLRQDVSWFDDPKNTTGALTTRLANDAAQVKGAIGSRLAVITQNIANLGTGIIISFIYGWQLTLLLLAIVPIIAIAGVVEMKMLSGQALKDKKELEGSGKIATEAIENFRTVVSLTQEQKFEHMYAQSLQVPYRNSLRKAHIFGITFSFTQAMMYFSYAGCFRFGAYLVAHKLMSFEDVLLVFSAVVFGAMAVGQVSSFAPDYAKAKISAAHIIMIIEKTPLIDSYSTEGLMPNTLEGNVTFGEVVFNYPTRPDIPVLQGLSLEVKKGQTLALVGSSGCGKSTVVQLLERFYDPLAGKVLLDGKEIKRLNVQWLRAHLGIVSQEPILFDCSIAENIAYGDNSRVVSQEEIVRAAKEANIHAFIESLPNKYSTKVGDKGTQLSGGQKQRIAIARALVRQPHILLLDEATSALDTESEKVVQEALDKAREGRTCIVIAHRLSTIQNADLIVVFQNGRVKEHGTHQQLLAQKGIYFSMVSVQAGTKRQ

Q: With O=C(NCCCNCc1cc(Cl)cc(Cl)c1)Nc1ccc(F)cc1 as the molecule, how does the ΔTm [1] read?
A: The ΔTm was 6.3 °C.

Q: With O=C(NCCCNCc1cc(Cl)cc(Cl)c1)Nc1cccc(F)c1 as the molecule, how does the ΔTm [1] read?
A: The ΔTm was 7.7 °C.

Q: And the IC50 [2]?
A: The IC50 was 110 nM.

Q: And the Ratio IC50 [3]?
A: Its Ratio IC50 is 39.

Q: What about the EC50 [4] of the same molecule?
A: The EC50 was 757 nM.

Q: What about the EC50 [5] of the same molecule?
A: Its EC50 is 17.9 µM.

Q: For Nc1cccc(NC(=O)NCCCNCc2cc(Cl)cc(Cl)c2)c1, which ΔTm [1] is on record?
A: Its ΔTm is 4.3 °C.

Q: Which results are given for O=C(NCCCNCc1cc(Cl)cc(Cl)c1)Nc1ccccc1O?
A: ΔTm [1]: 8.4 °C; IC50 [2]: 39 nM; Ratio IC50 [3]: 95; EC50 [4]: 210 nM; EC50 [5]: > 20 µM

Q: Which ΔTm [1] does the source give for N=C(NCCCNCc1cc(Cl)cc(Cl)c1)Nc1ccccc1 here?
A: Its ΔTm is 4.5 °C.

Q: Which Papp [6] does the source give for Oc1cc(NCCCNCc2cc(Cl)cc(Cl)c2)nc2ccccc12 here?
A: The Papp was 29 nm/s.

Q: And the concentration at 1 h [7]?
A: Its concentration at 1 h is < 3 nM.

Q: What about the AQ [8] of the same molecule?
A: The AQ was 0.36.

Q: And the inhibition [9]?
A: Its inhibition is “Dose-dependent effect”.

Q: What about the selectivity ratio [10] of the same molecule?
A: Its selectivity ratio is 27.

Q: And the selectivity ratio [11]?
A: Its selectivity ratio is 27.

Q: Which ΔTm [1] does the source give for O=C(NCCCNCc1cc(Cl)cc(Cl)c1)Nc1ccccc1F here?
A: Its ΔTm is 7.3 °C.

Q: What does the source list for COc1cc(Cl)cc(CNCCCNC(=O)Nc2ccccc2)c1?
A: ΔTm [1]: 7.7 °C; IC50 [2]: 45 nM; Ratio IC50 [3]: 186; EC50 [4]: 330 nM; EC50 [12]: 20 µM; Papp [6]: 73 nm/s; AQ [8]: 0.49

Q: With O=C(NCCCNCc1cc(Cl)cc(Cl)c1)Nc1cccc(Cl)c1 as the molecule, how does the ΔTm [1] read?
A: Its ΔTm is 5.2 °C.

Q: For O=C(NCCCNCc1cc(Cl)cc(Cl)c1)Nc1cccs1, which ΔTm [1] is on record?
A: The ΔTm was 7.6 °C.

Q: What about the IC50 [2] of the same molecule?
A: Its IC50 is 64 nM.

Q: What about the Ratio IC50 [3] of the same molecule?
A: Its Ratio IC50 is 48.

Q: What about the EC50 [4] of the same molecule?
A: The EC50 was 350 nM.

Q: What about the EC50 [5] of the same molecule?
A: Its EC50 is 14.5 µM.

Q: Which ΔTm [1] does the source give for O=C(NCCCNCc1cc(Cl)cc(Cl)c1)Nc1ccncc1 here?
A: Its ΔTm is 3.1 °C.

Q: Which ΔTm [1] does the source give for O=C(NCCCNCc1ccccc1)Nc1ccccc1 here?
A: Its ΔTm is 1.3 °C.

Q: For O=C(NCCCNCc1ccc(Cl)cc1)Nc1ccccc1, which ΔTm [1] is on record?
A: The ΔTm was 2.5 °C.

Q: With CCOc1cccc(CNCCCNC(=O)Nc2ccccc2)c1 as the molecule, how does the ΔTm [1] read?
A: The ΔTm was 2.7 °C.

Q: With O=C(NCCCNCc1cc(Cl)cc(Cl)c1)Nc1ccsc1 as the molecule, how does the ΔTm [1] read?
A: Its ΔTm is 8.3 °C.

Q: And the IC50 [2]?
A: The IC50 was 28 nM.

Q: What about the Ratio IC50 [3] of the same molecule?
A: Its Ratio IC50 is 155.

Q: What about the EC50 [4] of the same molecule?
A: The EC50 was 220 nM.

Q: What about the EC50 [5] of the same molecule?
A: Its EC50 is 13 µM.

Q: What about the Papp [6] of the same molecule?
A: The Papp was 172 nm/s.

Q: What about the Cmax [13] of the same molecule?
A: The Cmax was 3.7 µM.

Q: And the Tmax [14]?
A: The Tmax was 30 min.

Q: What about the t1/2 [15] of the same molecule?
A: The t1/2 was 63 min.

Q: What about the AUC [16] of the same molecule?
A: Its AUC is 464 µM·min.

Q: What about the Activity [17] of the same molecule?
A: Its Activity is 94%.

Q: And the EC50 [18]?
A: The EC50 was 420 nM.

Q: And the Activity [19]?
A: Its Activity is “Non-toxic”.

Q: And the AQ [8]?
A: Its AQ is 0.42.

Q: What about the Time [20] of the same molecule?
A: Its Time is <6 h.

Q: What about the inhibition [9] of the same molecule?
A: Its inhibition is “Dose-dependent effect”.

Q: And the selectivity ratio [10]?
A: The selectivity ratio was 55.

Q: What about the selectivity ratio [11] of the same molecule?
A: Its selectivity ratio is 59.

Q: What about the Activity [21] of the same molecule?
A: The Activity was 80%.

Q: And the Activity [22]?
A: The Activity was 63%.

Q: What about the Activity [23] of the same molecule?
A: Its Activity is “inactive”.

Q: Which ΔTm [1] does the source give for O=C(NCCCNCc1cccc(Cl)c1)Nc1ccccc1 here?
A: The ΔTm was 5.5 °C.

Q: With O=C(NCCCNCc1ccccc1Cl)Nc1ccccc1 as the molecule, how does the ΔTm [1] read?
A: The ΔTm was 1.9 °C.
